In ChEMBL document CHEMBL1133596, “Synthesis and antitumor activities of novel pyrimidine derivatives of 2,3-O,O-dibenzyl-6-deoxy-L-ascorbic acid and 4,5-didehydro-5,6- dideoxy-L-ascorbic acid” (J Med Chem, 2000):
Converted amounts (≈) assume the structure as drawn.

What was measured:
[1] = tested on: L1210; experiment: Evaluated for the inhibition of tumor cell growth of murine leukemia malignant tumor cell line (L1210/0); type: functional, cell-based; details: Mus musculus
Method in brief: (§1)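 Proliferation of the murine (L1210/0, FM3A/0) and human T-lymphoblast (Molt4/C8, CEM/0) lines was measured following the procedure originally described for mouse L1210 cells. IC50 is the concentration, in µg/mL, that inhibits tumour cell proliferation by 50%.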

[2] = tested on: MOLT-4; experiment: Evaluated for the inhibition of tumor cell growth of Human T-Lymphocyte cells (Molt4/C8); type: functional, cell-based; method in brief: as §1
[3] = tested on: HEL; experiment: Evaluated for cytotoxic concentration required to reduce normal human embryonic lung (fibroblast) (HEL) cell growth by 50%; type: functional
Method in brief: (§2)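 Normal human embryonic lung fibroblasts (HEL) were grown with compound. CC50 is the concentration, in µg/mL, that reduces HEL cell growth by 50%.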

[4] = tested on: CCRF-CEM; experiment: Evaluated for the inhibition of tumor cell growth of Human T-Lymphocyte cells (CEM/0); type: functional, cell-based; method in brief: as §1
[5] = tested on: FM3A; experiment: Evaluated for the inhibition of tumor cell growth of murine mammary carcinoma malignant tumor cell line (FM3A/0); type: functional, cell-based; details: Mus musculus; method in brief: as §1
[6] = tested on: HEL; experiment: Evaluated for minimum cytotoxic concentration that causes a microscopically detectable alteration of normal HEL cell morphology; type: functional; details: Homo sapiens
Method in brief: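 HEL fibroblast cultures were examined by microscope. MCC is the lowest concentration, in µg/mL, that causes a detectable change in normal cell morphology.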

[7] = tested on: HEL; experiment: Evaluated for cytotoxic concentration required to reduce normal human embryonic lung (fibroblast) HEL cell growth by 50%; type: functional; method in brief: as §2
[8] = tested on: MEF; experiment: Evaluated for cytotoxicity against murine embryo fibroblasts (MEF); type: functional, Mus musculus
Method in brief: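 Murine embryo fibroblasts (MEF) were tested for inhibition of proliferation following the method originally described for mouse L1210 cells. Values are given as cytotoxic concentrations in µg/mL.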

| Structure (SMILES) | IC50 [1] [µg/mL] | IC50 [2] [µg/mL] | CC50 [3] [µg/mL] | IC50 [4] [µg/mL] | IC50 [5] [µg/mL] | MCC [6] [µg/mL] | CC50 [7] [µg/mL] | Cytotoxicity [8] [µg/mL] |
| --- | --- | --- | --- | --- | --- | --- | --- | --- |
| O=C1OC(C(O)Cn2cc(C(F)(F)F)c(=O)[nH]c2=O)C(OCc2ccccc2)=C1OCc1ccccc1 (stereo not drawn) | 26 (≈ 50.2 µM) | 47.4 (≈ 91.4 µM) | 31.7 (≈ 61.1 µM) | 19 (≈ 36.6 µM) | 38.4 (≈ 74.1 µM) | 50 | – | – |
| O=C1OC(C(O)Cn2cc(F)c(=O)[nH]c2=O)C(OCc2ccccc2)=C1OCc1ccccc1 (stereo not drawn) | 65.6 (≈ 140 µM) | 81.2 (≈ 173 µM) | – | 74 (≈ 158 µM) | 52.2 (≈ 111 µM) | 50 | 33.4 (≈ 71.3 µM) | – |
| O=C1O/C(=C\Cn2cc(F)c(=O)[nH]c2=O)C(O)=C1O | 1.4 (≈ 5.18 µM) | 31.8 (≈ 118 µM) | 23 (≈ 85.1 µM) | 20.9 (≈ 77.4 µM) | 0.78 (≈ 2.89 µM) | > 50 | – | 0.92 |
| O=C1O/C(=C\Cn2ccc(=O)[nH]c2=O)C(O)=C1O | > 200 | > 200 | > 50 | > 200 | > 200 | > 50 | – | – |
| O=C1OC(C(O)Cn2ccc(=O)[nH]c2=O)C(OCc2ccccc2)=C1OCc1ccccc1 (stereo not drawn) | 70.8 (≈ 157 µM) | 67.8 (≈ 151 µM) | – | 68.6 (≈ 152 µM) | 74.1 (≈ 165 µM) | > 50 | > 50 | – |
| O=C1O/C(=C\Cn2ccc(=O)[nH]c2=O)C(OCc2ccccc2)=C1O | > 200 | > 200 | > 50 | > 200 | > 200 | > 50 | – | – |
| O=C1O/C(=C\Cn2cc(C(F)(F)F)c(=O)[nH]c2=O)C(O)=C1O | 76.1 (≈ 238 µM) | > 200 | > 50 | > 200 | 162 (≈ 506 µM) | > 50 | – | – |
| O=c1[nH]c(=O)n([C@H]2C[C@H](O)[C@@H](CO)O2)cc1F [FLOXURIDINE] | 0.0003 (≈ 0.00122 µM) | 2.6 (≈ 10.6 µM) | – | 0.003 (≈ 0.0122 µM) | 0.0008 (≈ 0.00325 µM) | – | – | 0.0001 |
| O=c1[nH]cc(F)c(=O)[nH]1 [FLUOROURACIL] | 0.04 (≈ 0.308 µM) | 2.9 (≈ 22.3 µM) | – | 1.2 (≈ 9.23 µM) | 0.02 (≈ 0.154 µM) | – | – | 0.2 |
